Measured values taken from paper PMC12667952 (bioRxiv, 2025).
Numbering of substitutions follows the chain as printed. Entries after “also recorded” stand apart in the source; their conditions may differ. Read-outs that look alike come from different tables or passages of the source.

How the values were obtained:
adrenergic receptors = assay: Cerep panel off-target selectivity screen, adrenergic receptors; format: binding; conditions: 1 × 10^-5 M
hGlyT2^D633E [1] = biological target: T1, hGlyT2^D633E (Homo sapiens, UniProt Q9Y345, D633E); assay: Reversibility; format: cell-based
T1 sequence (Q9Y345 1-797 D633E): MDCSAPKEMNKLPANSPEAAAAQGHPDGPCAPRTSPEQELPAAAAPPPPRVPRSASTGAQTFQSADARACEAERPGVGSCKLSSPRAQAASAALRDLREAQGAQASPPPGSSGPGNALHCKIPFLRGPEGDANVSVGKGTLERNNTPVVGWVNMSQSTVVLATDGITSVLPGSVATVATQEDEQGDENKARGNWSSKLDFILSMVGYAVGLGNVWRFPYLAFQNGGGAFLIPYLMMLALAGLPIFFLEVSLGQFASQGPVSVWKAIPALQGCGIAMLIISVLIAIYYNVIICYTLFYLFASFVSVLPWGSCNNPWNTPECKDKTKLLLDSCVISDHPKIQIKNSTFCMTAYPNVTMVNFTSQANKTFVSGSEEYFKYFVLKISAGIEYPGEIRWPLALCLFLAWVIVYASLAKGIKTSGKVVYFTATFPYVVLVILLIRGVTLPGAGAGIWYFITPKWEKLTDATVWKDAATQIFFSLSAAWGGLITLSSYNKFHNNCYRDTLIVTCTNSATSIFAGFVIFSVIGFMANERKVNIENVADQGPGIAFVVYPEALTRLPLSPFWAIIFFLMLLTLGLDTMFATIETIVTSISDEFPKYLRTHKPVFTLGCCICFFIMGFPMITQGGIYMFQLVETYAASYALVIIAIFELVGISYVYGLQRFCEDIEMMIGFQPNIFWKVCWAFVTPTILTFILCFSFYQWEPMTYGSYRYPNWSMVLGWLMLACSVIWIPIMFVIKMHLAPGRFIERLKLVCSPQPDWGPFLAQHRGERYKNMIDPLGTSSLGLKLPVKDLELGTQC

PSNL mice = assay: Mechanical allodynia; format: in vivo, mouse; conditions: 50 mg/kg i.p., 90 mins
hGlyT2^D633E [2] = biological target: T1, hGlyT2^D633E; format: cell-based
C57BL/6J mice = assay: Conditioned place preference; format: in vivo, mouse; conditions: 50 and 150 mg/kg, i.p.
CCI mice = assay: Mechanical allodynia; format: in vivo, mouse; conditions: for Peak reduction of response rate to von Frey stimulus: 3 hours
How it was run: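 CCI mice tested 14 days after surgery. […] A single 0.4 g von Frey filament (about 15% response in naïve mice) applied to the left hind plantar surface until it bent. Response rate recorded after dosing.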

hGlyT2^W215F = biological target: T2, hGlyT2^W215F (Homo sapiens, UniProt Q9Y345, W215F); assay: Reversibility; format: cell-based
T2 sequence (Q9Y345 1-797 W215F): T1 sequence (Q9Y345 1-797 D633E) with W215F, E633D

hGlyT2^WT = biological target: T3, hGlyT2^WT (Homo sapiens, UniProt Q9Y345); format: cell-based
T3 sequence (Q9Y345 1-797): T1 sequence (Q9Y345 1-797 D633E) with E633D

Compound: CN(C)C1(CNC(=O)c2ccc3c(c2)CCN3C(=O)c2ccccc2)CCOCC1 [RPI-GLYT2–82, 1-benzoyl-N-((4-(dimethylamino)tetrahydro-2H-pyran-4-yl)methyl)indoline-5-carboxamide]
- Activity at adrenergic receptors (adrenergic receptors): inactive
- Washout of inhibitor from hGlyT2^D633E (hGlyT2^D633E [1]): almost immediate
- Peak reduction of response rate to von Frey stimulus (PSNL mice): 22.5%
- IC50 (hGlyT2^D633E [2]): > 10000 nM
- Reduction in potency of inhibition, D633E versus WT (hGlyT2^D633E [2]): > 18 fold
- Preference for the paired chamber (C57BL/6J mice): did not increase preference; also recorded: no significant preference
- Peak reduction of response rate to von Frey stimulus (CCI mice; CCI mice, 50 mg/kg i.p.): 30%
- Peak reduction of response rate to von Frey stimulus (CCI mice; CCI mice, 100 mg/kg i.p.): 42%
- Time of maximum efficacy, mechanical allodynia (CCI mice; CCI mice, 50 and 100 mg/kg i.p.): between 90 minutes and 3 hours post-administration
- Efficacy at alleviating mechanical allodynia compared to pregabalin (CCI mice; pregabalin 50 mg/kg): not as efficacious
- Washout of inhibitor from hGlyT2^W215F (hGlyT2^W215F): almost immediate
- IC50 (hGlyT2^WT): 550 nM
- IC50 (hGlyT2^WT; IC50, inhibition of glycine transport currents, hGlyT2^WT, Xenopus oocytes, currents generated by EC50 (30 μM) glycine, n = 5): 554 nM
